# T cruzi growth-1: blocks T. cruzi growth in NIH3T3 culture; inhibition, % at 8.34 µM; T. cruzi beta-gal in NIH3T3, GalScreen luminescence, 90 h; 77,000 tested, 5.9% active;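 active = mean inhibition above about 93%, with at least 55% of replicates each passing it, limit read from the data, passing the limit was not always enough; inconclusive = only one of those two conditions holds; inactive = neither condition holds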
# Pf Dd2 inh: P. falciparum Dd2 growth inhibition | 94,000 tested, 2.3% active | SYBR Green, 72 h; hits give low values | activity change, % at 10 µM; in the data active = activity change below about -80%; inconclusive = no clear call, values can overlap the other calls
# IDH1 R132H inh: inhibitors of human IDH1 R132H | AID 624101 | inhibition, % at 10 µM | IDH1 R132H reductase, diaphorase/resazurin fluorescence, 60 min | 70,000 tested, 0.18% active; in the data active = inhibition above about 34%; inconclusive = no clear call, values can overlap the other calls; inactive = below about 11%;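 note: 0% = DMSO and 100% = no enzyme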
# KDM4C inh: blocks human GASC-1 (KDM4C) demethylase activity; AID 720574; inhibition, % at 12.5 µM; GST-KDM4C 2-372, H3K9me3 peptide, LANCE TR-FRET; Q9H3R0; 96,000 tested, 0.15% active;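 active = mean replicate inhibition above about 25%, with at least 55% of replicates also reaching it, limit read from the data, passing the limit was not always enough; inconclusive = only one of those two conditions met; inactive = neither condition met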
# Target sequence (Q9H3R0 2-372 limits assumed): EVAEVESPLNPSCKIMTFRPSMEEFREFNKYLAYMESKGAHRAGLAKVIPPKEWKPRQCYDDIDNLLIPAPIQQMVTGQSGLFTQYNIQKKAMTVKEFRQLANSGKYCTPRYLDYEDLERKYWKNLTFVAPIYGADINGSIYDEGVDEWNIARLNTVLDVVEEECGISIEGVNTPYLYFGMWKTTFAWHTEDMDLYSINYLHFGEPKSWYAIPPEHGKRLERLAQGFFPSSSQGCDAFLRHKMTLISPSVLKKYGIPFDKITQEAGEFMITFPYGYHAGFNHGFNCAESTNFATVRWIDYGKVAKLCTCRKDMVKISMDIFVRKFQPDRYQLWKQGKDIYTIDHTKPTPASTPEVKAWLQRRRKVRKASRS
#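 reagent = H3K9me3 peptide substrate, Fe(II), 2-oxoglutarate | system = GST-tagged GASC-1 (JMJD2C) catalytic fragment, aa 2-372 | amount = enzyme final amount 10 nM | read-out = Fall in 671/618 emission ratio as inhibition | medium = HEPES buffer, pH 7.5, plus ascorbate | schedule = 30 min reaction, 60 min detection, RT | measured by = LANCE TR-FRET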
# T cruzi growth-2: blocks T. cruzi growth in NIH3T3 host cells | shares compounds with T cruzi growth-1 | T. cruzi beta-gal in NIH3T3, GalScreen luminescence, 90 h | inhibition, % at 8.35 µM | 5,600 tested, 72% active | AID 651739;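 active = mean replicate inhibition above about 95% and at least 55% of replicates individually reaching it, limit read from the data; inconclusive = only one of the two criteria is met; inactive = neither criterion is met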
# T cruzi growth-3: Trypanosoma cruzi proliferation inhibition. inhibition, % at 2.09 µM. shares compounds with T cruzi growth-1. AID 651740. 5,600 tested, 21% active. T. cruzi beta-gal in NIH3T3, GalScreen luminescence, 90 h;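 active = mean inhibition above about 95%, with at least 55% of replicates also reaching it, limit read from the data; inconclusive = meets just one of the two conditions; inactive = meets neither condition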;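 note: plate controls were neutral control median for no effect and positive control median for full effect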
# 3T3 cytotox: kills mouse NIH/3T3 fibroblasts | shares compounds with T cruzi growth-1 | NIH/3T3 viability, CellTiter-Glo ATP luminescence, 90 h | cytotoxicity (signal decrease), % at 8.35 µM | 5,600 tested, 14% active;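 active = mean signal decrease across replicates above about 35% based on untreated-well scatter, with enough replicates individually passing, limit read from the data; inconclusive = no rule stated though some were filed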;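 note: 0% = median of neutral control wells and 100% = median of positive control wells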
# 3T3 cytotox 2: kills mouse NIH/3T3 fibroblasts | NIH/3T3 viability, CellTiter-Glo ATP luminescence, 90 h | 5,600 tested, 56% active | AID 651744 | inhibition, % at 24.9 µM | shares compounds with T cruzi growth-1;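 active = mean loss of cell viability signal at or above a set limit, and enough replicates individually reaching it; inconclusive = meets only the mean limit or only the replicate share; inactive = meets neither condition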;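 note: 0% = median of neutral control wells and 100% = median of positive control wells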
# Starred values were filed as active, the others as inactive; ? = inconclusive; . = no result given. Sampled rows, rich in hits. Any-hit rate of the full collection: about 5.9%.
SMILES,T cruzi growth-1,Pf Dd2 inh,IDH1 R132H inh,KDM4C inh,T cruzi growth-2,T cruzi growth-3,3T3 cytotox,3T3 cytotox 2
CCCC#Cc1ccc2c(c1)O[C@H](CN(C)C(=O)CC1CC1)[C@@H](C)CN([C@H](C)CO)S2(=O)=O,101*,-46,0,2,108*,48,4,20
Cc1ccccc1-c1ccc([C@H]2[C@H](CO)N3CCCCN(S(=O)(=O)c4ccc(F)cc4)C[C@@H]23)cc1,112*,-12,.,4,100*,110*,?,104*
O=S(=O)(c1ccc(F)cc1)N1CCCCN2[C@H](C1)[C@H](c1ccc(-c3ccccc3)cc1)[C@@H]2CO,64,-23,.,0,.,.,.,.
CS(=O)(=O)N1CC(=O)N2[C@H](CO)[C@@H](c3ccc(Br)cc3)[C@H]2C1,.,-9,.,1,.,.,.,.
CCCC#Cc1ccc([C@H]2[C@@H](CO)N3CCCCN(S(=O)(=O)c4ccccc4C)C[C@@H]23)cc1,108*,-73,.,14,100*,94,3,-4
CC(C)CC#Cc1ccc2c(c1)O[C@H](CN(C)S(=O)(=O)c1ccc(F)cc1)[C@H](C)CN([C@H](C)CO)S2(=O)=O,.,-59,-1,-1,.,.,.,.
O=C(C[C@@H]1C[C@H]2c3cc(NC(=O)NC4CCCC4)ccc3O[C@H]2[C@H](CO)O1)NCc1ccccc1,102*,-20,-1,-1,11,-29,-8,22
CO[C@H]1CN(C)C(=O)c2ccc(NC(=O)NC(C)C)cc2OC[C@@H](C)N(Cc2ccccn2)C[C@H]1C,109*,-3,0,-1,53,-2,6,-8
C[C@@H]1CCCCO[C@@H](CN(C)Cc2ccc3c(c2)OCO3)[C@@H](C)CN([C@@H](C)CO)C(=O)c2cc(NC(=O)Nc3cccc4ccccc34)ccc2O1,?,-47,1,-1,102*,106*,14,21
CNC[C@H]1OCCCC[C@H](C)Oc2ccc(NS(=O)(=O)c3ccc(C)cc3)cc2C(=O)N([C@@H](C)CO)C[C@@H]1C,102*,-8,6,7,-10,-12,1,11
CC(C)(O)C#Cc1ccc([C@@H]2[C@H]3CN(C(=O)c4cccc(F)c4)CCCCN3[C@H]2CO)cc1,91,12,.,0,.,.,.,.
C[C@H]1CCCCO[C@@H](CN(C)S(=O)(=O)c2ccc(F)cc2)[C@@H](C)CN([C@@H](C)CO)C(=O)c2cc(NS(=O)(=O)c3ccc(F)cc3)ccc2O1,119*,-48,0,-3,105*,33,-13,-17
COC(=O)[C@H]1[C@H](CO)[C@H]2Cn3c(ccc(-c4ccccc4OC)c3=O)[C@H]2N1CC1CCOCC1,5,5,.,3,.,.,.,.
CO[C@H]1CC[C@@H]2CCOc3c(C#N)cccc3C(=O)N(C)CCCC(=O)N(C)C[C@H]1O2,21,8,0,-2,.,.,.,.
C[C@H](CO)N1C[C@H](C)[C@@H](CN(C)Cc2ccc(Oc3ccccc3)cc2)Oc2ccc(NC(=O)Cc3ccccc3)cc2C1=O,?,-1,1,2,78,83,7,89*
C[C@@H]1CN([C@@H](C)CO)S(=O)(=O)c2ccc(-c3ccccc3F)cc2O[C@H]1CN(C)C,114*,-18,-1,2,54,17,23,77*
COc1ccc(S(=O)(=O)Nc2ccc3c(c2)C(=O)N([C@H](C)CO)C[C@@H](C)[C@H](CN(C)S(=O)(=O)c2ccc(F)cc2)OCCCC[C@@H](C)O3)cc1,105*,-69,3,-3,105*,59,11,13
O=C(Nc1cccc(F)c1)N[C@@H]1CC[C@@H](CCNS(=O)(=O)c2cccc(Cl)c2)O[C@H]1CO,26,7,-1,-2,.,.,.,.
CC(C)NC(=O)N1CCCCN2[C@H](C1)[C@@H](c1ccc(C#Cc3ccccc3F)cc1)[C@@H]2CO,89,-28,.,-1,.,.,.,.
C[C@H](CO)N1C[C@H](C)[C@@H](CN(C)C(=O)Nc2ccccc2)OCc2ccccc2-c2c(n(C)c3ccccc23)C1=O,72,-69,.,1,.,.,.,.
C[C@@H]1CN([C@H](C)CO)S(=O)(=O)c2ccc(-c3cccc(C#N)c3)cc2O[C@@H]1CN(C)C(=O)Nc1cc(F)ccc1F,.,-32,.,-3,.,.,.,.
CO[C@@H](CN(C)C(=O)Nc1ccc(Cl)cc1)[C@H](C)CN(Cc1ccccc1Cl)[C@@H](C)CO,94,-31,0,0,.,.,.,.
N#C[C@@H]1[C@@H](c2ccc(C#Cc3ccccc3F)cc2)[C@@H](CO)N1C(=O)C1CCCCC1,102*,-28,.,1,109*,70,-9,80*
CCCNC(=O)N(C)C[C@@H]1Oc2cc(C#CCN(C)C)ccc2S(=O)(=O)N([C@H](C)CO)C[C@@H]1C,50,-19,0,1,.,.,.,.
CCNC(=O)[C@@H]1[C@@H](CO)[C@@H]2Cn3c(ccc(-c4ccccc4OC)c3=O)[C@@H]2N1S(C)(=O)=O,111*,1,.,1,-99,8,-26,-52
SMILES,T cruzi growth-1,Pf Dd2 inh,IDH1 R132H inh,KDM4C inh,T cruzi growth-2,T cruzi growth-3,3T3 cytotox,3T3 cytotox 2
COc1ccc(S(=O)(=O)Nc2ccc3c(c2)C(=O)N([C@H](C)CO)C[C@H](C)[C@@H](CN(C)C(=O)Nc2ccc(C(F)(F)F)cc2)OCCCC[C@H](C)O3)cc1,101*,-72,.,.,109*,116*,10,13
COc1cccc(C#Cc2cnc3c(c2)C(=O)N([C@H](C)CO)C[C@H](C)[C@H](CN(C)C(=O)C2CCOCC2)O3)c1,.,-13,1,5,.,.,.,.
OC[C@H]1[C@@H](c2ccc(C#Cc3cccnc3)cc2)[C@@H]2CN(Cc3ccccc3F)CCCCN12,111*,-74,.,0,96*,?,36*,104*
N#C[C@H]1[C@@H](c2ccc(C#Cc3ccccc3F)cc2)[C@@H](CO)N1C(=O)C1CC1,103*,-65,0,-1,104*,104*,5,30*
C[C@@H]1CN([C@@H](C)CO)C(=O)c2cc(NC(=O)CCC(F)(F)F)ccc2O[C@@H](C)CCCCO[C@@H]1CN(C)C(=O)NC1CCCCC1,38,-31,1,1,.,.,.,.
OC[C@@H]1[C@H](c2ccc(-c3ccccc3F)cc2)[C@@H]2CN(Cc3cncnc3)CCCCN12,110*,13,.,0,88,82,-20,50*
C[C@H]1CN([C@@H](C)CO)C(=O)Cc2cc(NC(=O)Cc3cn(C)c4ccccc34)ccc2O[C@H]1CN(C)Cc1ccc(Cl)c(Cl)c1,100*,-59,-23,-2,107*,57,-7,-3
C[C@@H]1CN([C@@H](C)CO)S(=O)(=O)c2ccc(C#CCN(C)C)cc2O[C@H]1CN(C)S(=O)(=O)c1cccc(F)c1,.,-78,0,8,.,.,.,.
Cc1cc(C(=O)Nc2cccc3c2O[C@@H](CN(C)Cc2ccc(C(=O)O)cc2)[C@H](C)CN([C@H](C)CO)C3=O)n(C)n1,.,-1,3,2,.,.,.,.
